From ChEMBL document CHEMBL3593222, “6-Phenoxy-2-phenylbenzoxazoles, novel inhibitors of receptor for advanced glycation end products (RAGE)” (Bioorg Med Chem, 2015)
Active and inactive are the calls of the source. The rule behind the calls is not given here.

Key:
HT-22 = experiment: (§1) Cytotoxicity against mouse HT22 cells assessed as cell viability at 10 uM after 18 hrs by MTT assay; type: cell-based; conditions: ht-22, 18 h, 10 µM
Outline: (§2)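 HT22 cells were grown in DMEM with 10% FBS and penicillin/streptomycin at 37 °C in 5% CO2, and seeded at 5000 cells/well. Next day they were exposed to 10 µM compound for 18 h. MTT was then added for 3 h, formazan dissolved in acidic 2-propanol, and OD read at 570 nm. Viability is blank-corrected absorbance relative to control. Run in triplicate.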

[1] = biological target: Advanced glycosylation end product-specific receptor (Homo sapiens) (UniProt Q15109); experiment: Inhibition of human RAGE-amyloid beta-42 interaction at 4 uM preincubated for 30 mins measured after 1 hr by FRET assay relative to control
Sequence of Advanced glycosylation end product-specific receptor (Homo sapiens) (Q15109 whole entry): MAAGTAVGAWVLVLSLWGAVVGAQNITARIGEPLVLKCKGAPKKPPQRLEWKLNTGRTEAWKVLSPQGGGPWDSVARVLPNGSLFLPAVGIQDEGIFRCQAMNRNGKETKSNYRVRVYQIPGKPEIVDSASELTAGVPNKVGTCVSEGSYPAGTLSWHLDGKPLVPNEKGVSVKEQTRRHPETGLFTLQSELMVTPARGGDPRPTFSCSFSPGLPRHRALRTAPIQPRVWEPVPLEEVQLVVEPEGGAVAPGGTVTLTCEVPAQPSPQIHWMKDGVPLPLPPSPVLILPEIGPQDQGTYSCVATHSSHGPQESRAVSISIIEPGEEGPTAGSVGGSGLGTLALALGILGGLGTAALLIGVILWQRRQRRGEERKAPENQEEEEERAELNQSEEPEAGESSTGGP
Outline: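 Biotinylated human RAGE (2.5 µg) was premixed with 200 ng Cy3-streptavidin in PBS for 30 min at rt. Aβ42-FITC (50 µL of 40 nM) and compound (50 µL of 4 µM) were then added, in 200 µL final volume with 0.1% DMSO. Fluorescence was read 1 h later. FRET efficiency was computed from donor emission with and without acceptor, and percent inhibition was taken against vehicle. Triplicate.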

[2] = as §1; type: cell-based, HT-22; conditions: HT22 cells, read-out: Activity; outline: as §2

| Structure (SMILES) | Activity (HT-22) | inhibition [1] | viability at 18 h, 10 µM [2] |
| --- | --- | --- | --- |
| N[C@@H]1CCN(CCCOc2ccc(-c3nc4ccc(Oc5ccc(Cl)cc5)cc4o3)cc2)C1 | Non-toxic | 19.6% |  |
| FC(F)(F)c1ccc(Oc2ccc3nc(-c4ccc(OCCCN5CCOCC5)cc4)oc3c2)cc1 | Non-toxic | 32.1% |  |
| CC(C)(C)c1ccc(Oc2ccc3nc(-c4ccc(OCCCN5CCOCC5)cc4)oc3c2)cc1 | Non-toxic | inactive |  |
| Fc1ccc(Oc2ccc3nc(-c4ccc(OCCCN5CCCCC5)cc4)oc3c2)cc1 | Non-toxic | 30.3% |  |
| CCN(CC)CCCOc1ccc(-c2nc3ccc(Oc4ccc(F)cc4)cc3o2)cc1 | Non-toxic | 5.4% |  |
| OCCN1CCN(CCCOc2ccc(-c3nc4ccc(Oc5ccc(Cl)cc5)cc4o3)cc2)CC1 |  | 3.3% | 3.3% |
| CC(C)(C)c1ccc(Oc2ccc3nc(-c4ccc(OCCCN5CC[C@H](N)C5)cc4)oc3c2)cc1 |  | 54.7% | 60.3% |
| COC(=O)N1CCN(CCCOc2ccc(-c3nc4ccc(Oc5ccc(Cl)cc5)cc4o3)cc2)CC1 | Non-toxic | inactive |  |
| CN1CCN(CCCOc2ccc(-c3nc4ccc(Oc5ccc(Cl)cc5)cc4o3)cc2)CC1 |  | 24.3% | 69.3% |
| CC(C)(C)OC(=O)N1CCC(Oc2ccc(-c3nc4ccc(Oc5ccc(Cl)cc5)cc4o3)cc2)CC1 | Non-toxic | inactive |  |
| CC(C)(C)OC(=O)N[C@H]1CCN(CCCOc2ccc(-c3nc4ccc(Oc5ccc(Cl)cc5)cc4o3)cc2)C1 |  | 16.6% | 58.2% |
| CCN(CC)CCCOc1ccc(-c2nc3ccc(Oc4ccc(C(F)(F)F)cc4)cc3o2)cc1 | Non-toxic | 34.9% |  |
| CC(C)COC(=O)N1CCN(CCCOc2ccc(-c3nc4ccc(Oc5ccc(Cl)cc5)cc4o3)cc2)CC1 | Non-toxic | 41.2% |  |
| FC(F)(F)c1cccc(Oc2ccc3nc(-c4ccc(OCCCN5CCCCC5)cc4)oc3c2)c1 |  | 42.7% | 4.4% |
| CC(C)(C)c1ccc(Oc2ccc3nc(-c4ccc(OCCCN5CCCC5)cc4)oc3c2)cc1 | Non-toxic | inactive |  |
| Fc1ccc(Oc2ccc3nc(-c4ccc(OCCCN5CCOCC5)cc4)oc3c2)cc1 | Non-toxic | 56.7% |  |
| N[C@H]1CCN(CCCOc2ccc(-c3nc4ccc(Oc5ccc(Cl)cc5)cc4o3)cc2)C1 | Non-toxic | 29.9% |  |
| CC(C)(C)OC(=O)N1CCC(COc2ccc(-c3nc4ccc(Oc5ccc(Cl)cc5)cc4o3)cc2)CC1 | Non-toxic | inactive |  |
| CC(C)N1CCC(COc2ccc(-c3nc4ccc(Oc5ccc(Cl)cc5)cc4o3)cc2)CC1 | Non-toxic | 26.2% |  |
| Clc1ccc(Oc2ccc3nc(-c4ccc(OCCCN5CCCC5)cc4)oc3c2)cc1 | Non-toxic | inactive |  |
| FC(F)(F)c1cccc(Oc2ccc3nc(-c4ccc(OCCCN5CCOCC5)cc4)oc3c2)c1 | Non-toxic | inactive |  |
| Clc1ccc(Oc2ccc3nc(-c4ccc(OCCN5CCOCC5)cc4)oc3c2)cc1 | Non-toxic | 25.7% |  |
| CC(=O)N1CCC(Oc2ccc(-c3nc4ccc(Oc5ccc(Cl)cc5)cc4o3)cc2)CC1 | Non-toxic | 20% |  |
| CCN(CC)CCCOc1ccc(-c2nc3ccc(Oc4cccc(C(F)(F)F)c4)cc3o2)cc1 | Non-toxic | 24.1% |  |
| Clc1ccc(Oc2ccc3nc(-c4ccc(OCCCN5CCOCC5)cc4)oc3c2)cc1 | Non-toxic | inactive |  |
| CCOC(=O)N1CCN(CCCOc2ccc(-c3nc4ccc(Oc5ccc(Cl)cc5)cc4o3)cc2)CC1 | Non-toxic | 6.6% |  |
| CC(C)(C)OC(=O)N[C@@H]1CCN(CCCOc2ccc(-c3nc4ccc(Oc5ccc(C(C)(C)C)cc5)cc4o3)cc2)C1 | Non-toxic | 26.8% |  |
